In ChEMBL document CHEMBL1157630, “A class of novel Schiff's bases: Synthesis, therapeutic action for chronic pain, anti-inflammation and 3D QSAR analysis” (2010):

Experiments:
Assay type in all cases: functional
[1] = test system: Mus musculus; assay: Analgesic activity in ICR mouse assessed as increase in pain threshold variation at 20 umol/kg, po administered as single dose measured after 90 mins by tail flick test
Method in brief: (§1)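 Tail-flick test in mice housed 12/12 h light/dark at 21 ± 2 °C for one day. A single oral dose of 20 µmol/kg was given in 0.2 ml normal saline; vehicle controls got saline alone. Basal threshold was measured four times, then every 30 min to 180 min, with a 10 s cut-off. PTV = (post − basal)/basal. n = 12, mean ± SD%, one-way ANOVA.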

[2] = test system: Mus musculus; assay: Analgesic activity in ICR mouse assessed as increase in pain threshold variation at 20 umol/kg, po administered as single dose measured after 120 mins by tail flick test; method in brief: as §1
[3] = test system: Mus musculus; assay: Analgesic activity in ICR mouse assessed as increase in pain threshold variation at 20 umol/kg, po administered as single dose measured after 180 mins by tail flick test; method in brief: as §1
[4] = test system: Mus musculus; assay: Analgesic activity in ICR mouse assessed as increase in pain threshold variation at 20 umol/kg, po administered as single dose measured after 60 mins by tail flick test; method in brief: as §1
[5] = test system: Mus musculus; assay: Analgesic activity in ICR mouse assessed as increase in pain threshold variation at 20 umol/kg, po administered as single dose measured after 30 mins by tail flick test; method in brief: as §1
[6] = test system: Mus musculus; assay: Analgesic activity in ICR mouse assessed as increase in pain threshold variation at 20 umol/kg, po administered as single dose measured after 150 mins by tail flick test; method in brief: as §1
[7] = test system: Mus musculus; assay: Analgesic activity in ICR mouse assessed as increase in pain threshold variation at 20 umol/kg, ip administered as single dose measured after 60 mins by tail flick test
Method in brief: (§2)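 Mice were housed on a 12/12 light/dark cycle at 21 ± 2 °C for one day before use. Each got a single intraperitoneal dose of 20 µmol/kg in normal saline; vehicle controls got […]. Tail-flick basal threshold was read four times, then every 30 min to 180 min with a 10 s cut-off. PTV = (post-dose threshold − basal)/basal. n = 12, mean ± SD, one-way ANOVA.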

[8] = test system: Mus musculus; assay: Analgesic activity in ICR mouse assessed as increase in pain threshold variation at 20 umol/kg, ip administered as single dose measured after 180 mins by tail flick test; method in brief: as §2
[9] = test system: Mus musculus; assay: Analgesic activity in ICR mouse assessed as increase in pain threshold variation at 20 umol/kg, ip administered as single dose measured after 150 mins by tail flick test; method in brief: as §2
[10] = test system: Mus musculus; assay: Analgesic activity in ICR mouse assessed as increase in pain threshold variation at 20 umol/kg, ip administered as single dose measured after 90 mins by tail flick test; method in brief: as §2
[11] = test system: Mus musculus; assay: Analgesic activity in ICR mouse assessed as increase in pain threshold variation at 20 umol/kg, ip administered as single dose measured after 120 mins by tail flick test; method in brief: as §2
[12] = test system: Mus musculus; assay: Analgesic activity in ICR mouse assessed as increase in pain threshold variation at 20 umol/kg, ip administered as single dose measured after 30 mins by tail flick test; method in brief: as §2
[13] = test system: Mus musculus; assay: Antiinflammatory activity in ICR mouse assessed as inhibition of xylene-induced ear edema at 165 umol/kg, po
Method in brief: (§3)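 Male ICR mice (20 ± 2 g), 12 per group, were dosed orally: test agents as suspensions in normal saline, aspirin in CMC. After 30 min, 0.03 ml xylene was applied to both surfaces of the right ear, with the left ear as control. After 2 h the mice were killed, 8 mm ear discs were weighed, and edema was taken as right minus left weight.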

[14] = test system: Mus musculus; assay: Analgesic activity in ICR mouse assessed as increase in pain threshold variation at 165 umol/kg, po administered as single dose measured after 30 mins by tail flick test
[15] = test system: Mus musculus; assay: Analgesic activity in ICR mouse assessed as increase in pain threshold variation at 165 umol/kg, po administered as single dose measured after 60 mins by tail flick test
[16] = test system: Mus musculus; assay: Analgesic activity in ICR mouse assessed as increase in pain threshold variation at 165 umol/kg, po administered as single dose measured after 120 mins by tail flick test
[17] = test system: Mus musculus; assay: Analgesic activity in ICR mouse assessed as increase in pain threshold variation at 165 umol/kg, po administered as single dose measured after 150 mins by tail flick test
[18] = test system: Mus musculus; assay: Analgesic activity in ICR mouse assessed as increase in pain threshold variation at 165 umol/kg, po administered as single dose measured after 90 mins by tail flick test
[19] = test system: Mus musculus; assay: Analgesic activity in ICR mouse assessed as increase in pain threshold variation at 165 umol/kg, po administered as single dose measured after 180 mins by tail flick test
[20] = test system: Mus musculus; assay: Antiinflammatory activity in ICR mouse assessed as inhibition of xylene-induced ear edema at 10 umol/kg, po; method in brief: as §3
[21] = test system: Mus musculus; assay: Antiinflammatory activity in ICR mouse assessed as inhibition of xylene-induced ear edema at 5 umol/kg, po; method in brief: as §3
[22] = test system: Mus musculus; assay: Antiinflammatory activity in ICR mouse assessed as inhibition of xylene-induced ear edema at 20 umol/kg, po; method in brief: as §3
[23] = test system: Mus musculus; assay: Analgesic activity in ICR mouse assessed as increase in pain threshold variation at 2 umol/kg, ip administered as single dose measured after 120 mins by tail flick test; conditions: in the assay text read “po administered” for “ip administered”
Method in brief: (§4)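 Mice were housed 12/12 h light/dark at 21 ± 2 °C for one day, then given a single dose. Tail-flick basal threshold was read four times, then every 30 min up to 180 min, with a 10 s cut-off. PTV = (post-dose threshold − basal)/basal. n = 12, mean ± SD%, one-way ANOVA against saline vehicle at each time point.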

[24] = test system: Mus musculus; assay: Analgesic activity in ICR mouse assessed as increase in pain threshold variation at 2 umol/kg, ip administered as single dose measured after 90 mins by tail flick test; conditions: in the assay text read “po administered” for “ip administered”; method in brief: as §4
[25] = test system: Mus musculus; assay: Analgesic activity in ICR mouse assessed as increase in pain threshold variation at 0.2 umol/kg, ip administered as single dose measured after 30 mins by tail flick test; method in brief: as §4
[26] = test system: Mus musculus; assay: Analgesic activity in ICR mouse assessed as increase in pain threshold variation at 0.2 umol/kg, ip administered as single dose measured after 60 mins by tail flick test; method in brief: as §4
[27] = test system: Mus musculus; assay: Analgesic activity in ICR mouse assessed as increase in pain threshold variation at 0.2 umol/kg, ip administered as single dose measured after 120 mins by tail flick test; method in brief: as §4
[28] = test system: Mus musculus; assay: Analgesic activity in ICR mouse assessed as increase in pain threshold variation at 2 umol/kg, ip administered as single dose measured after 30 mins by tail flick test; conditions: in the assay text read “po administered” for “ip administered”; method in brief: as §4
[29] = test system: Mus musculus; assay: Analgesic activity in ICR mouse assessed as increase in pain threshold variation at 0.2 umol/kg, ip administered as single dose measured after 90 mins by tail flick test; method in brief: as §4
[30] = test system: Mus musculus; assay: Analgesic activity in ICR mouse assessed as increase in pain threshold variation at 2 umol/kg, ip administered as single dose measured after 60 mins by tail flick test; conditions: in the assay text read “po administered” for “ip administered”; method in brief: as §4
[31] = test system: Mus musculus; assay: Analgesic activity in ICR mouse assessed as increase in pain threshold variation at 0.2 umol/kg, ip administered as single dose measured after 180 mins by tail flick test; conditions: in the assay text read “po administered” for “ip administered”; method in brief: as §4
[32] = test system: Mus musculus; assay: Analgesic activity in ICR mouse assessed as increase in pain threshold variation at 2 umol/kg, ip administered as single dose measured after 180 mins by tail flick test; method in brief: as §4
[33] = test system: Mus musculus; assay: Analgesic activity in ICR mouse assessed as increase in pain threshold variation at 0.2 umol/kg, ip administered as single dose measured after 150 mins by tail flick test; conditions: in the assay text read “po administered” for “ip administered”; method in brief: as §4
[34] = test system: Mus musculus; assay: Analgesic activity in ICR mouse assessed as increase in pain threshold variation at 2 umol/kg, ip administered as single dose measured after 150 mins by tail flick test; conditions: in the assay text read “po administered” for “ip administered”; method in brief: as §4

SMILES | Activity [1] [%] | Activity [2] [%] | Activity [3] [%] | Activity [4] [%] | Activity [5] [%] | Activity [6] [%] | inhibition in vivo at 10 µmol/kg [20] [%] | inhibition in vivo at 5 µmol/kg [21] [%] | inhibition in vivo at 20 µmol/kg [22] [%] | also measured
COC(CC(OC)OC)OC | 12.15 | 11.93 | 11.89 | 11.84 | 6.22 | 11.8 | – | – | – | –
CN1CC[C@]23c4c5ccc(O)c4O[C@H]2[C@@H](O)C=C[C@H]3[C@H]1C5 [MORPHINE] | – | – | – | – | – | – | – | – | – | Activity [7]: 177.6%; Activity [8]: 32.9%; Activity [9]: 36.7%; Activity [10]: 122.7%; Activity [11]: 64.9%; Activity [12]: 147%
CC(=O)Oc1ccccc1C(=O)O [ASPIRIN] | – | – | – | – | – | – | – | – | – | inhibition in vivo at 165 µmol/kg [13]: 65.1%; Activity [14]: 12.88%; Activity [15]: 18.69%; Activity [16]: 16.46%; Activity [17]: 14.59%; Activity [18]: 19.79%; Activity [19]: 14.65%
COC(=O)[C@H](Cc1ccccc1)/N=C/C=C/N[C@@H](Cc1ccccc1)C(=O)OC | 35.82 | 40.67 | 30.66 | 28.92 | 28.22 | 35.33 | 25.4 | 12.9 | 36.8 | –
COC(=O)[C@H](C)N | 12.02 | 11.55 | 11.44 | 12.66 | 7.37 | 11.01 | – | – | – | –
COC(=O)[C@H](CCSC)/N=C/C=C/N[C@@H](CCSC)C(=O)OC | 31.61 | 23.37 | 21.18 | 29.93 | 28.73 | 22.05 | – | – | 25.4 | –
COC(=O)[C@H](COCc1ccccc1)/N=C/C=C/N[C@@H](COCc1ccccc1)C(=O)OC | 36.24 | 37.48 | 33.33 | 34.87 | 32.18 | 34.17 | – | – | 55 | –
COC(=O)[C@H](C)/N=C/C=C/N[C@@H](C)C(=O)OC | 48.4 | 53.33 | 42.29 | 32.49 | 32.26 | 44.71 | 41.9 | 14.8 | 53.1 | Activity [23]: 35.87%; Activity [24]: 30.94%; Activity [25]: 12.24%; Activity [26]: 16.79%; Activity [27]: 22.08%; Activity [28]: 24.58%; Activity [29]: 17.41%; Activity [30]: 25%; Activity [31]: 18.8%; Activity [32]: 27.31%; Activity [33]: 20.27%; Activity [34]: 28.25%
COC(=O)[C@H](CC(C)C)/N=C/C=C/N[C@@H](CC(C)C)C(=O)OC | 40.37 | 45.12 | 41.84 | 29.79 | 26.52 | 42.38 | 80.9 | 73.1 | 88.6 | –
CCC(C)[C@H](/N=C/C=C/N[C@H](C(=O)OC)C(C)CC)C(=O)OC (some centres not stated) | 34.31 | 41.65 | 32.75 | 19.68 | 18.66 | 34.89 | 68 | 48.9 | 77.6 | –
